Smad3 FoxH1 inh – inhibitors of human Smad3 transcription factor binding; inhibition, % at 25 µM; 88,000 compounds, 0.29% hits; TR-FRET Smad3/Dy647-FoxH1 peptide binding, europium anti-His; AID 630;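 active means compounds that reduce the energy-transfer binding signal between the protein and its labelled peptide by more than half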;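 further: 0% = Smad3 plus labelled peptide maximal FRET and 100% = peptide-only background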
Mac1 fbg inh – blocks human CD11b/CD18 adhesion to fibrinogen; P05107+P11215; K562 CD11b/CD18 adhesion to fibrinogen, ATPlite luminescence; Mn2+ added to activate the integrin; inhibition, % at 10 µM; 93,000 compounds, 0.54% hits; AID 1497;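 active means primary inhibition of 50% or more at 10 µM, then 40% or more on retest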
CD11b adhes enh – enhancers of human CD11b/CD18 binding to fibrinogen. K562 CD11b/CD18 adhesion to fibrinogen, ATPlite luminescence. activation, % at 10 µM. 93,000 compounds, 0.07% hits;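 active means 10 µM primary screen giving 50% or more activity, confirmed by 40% or more on retest at that dose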
sEH act – activators of human soluble epoxide hydrolase; P34913; purified human sEH enzymatic activity, activator screen; activation, % at 2 µM; 91,000 compounds, 0.04% hits; AID 717; in the data active means activation above about 37%
HIV Rev-RRE inh – HIV Rev-RRE protein-RNA interaction inhibition | P05866 | Rev peptide-RRE RNA binding, FRET | inhibition, % at 8 µM | 97,000 compounds, 0.79% hits;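 active means inhibition above the screen-wide mean plus 3 SD, cut at about 35% in these data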;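 further: 0% = median DMSO wells and 100% = median Neomycin B control wells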
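Test system: labelled RRE RNA duplex and labelled Rev peptide. Times: 5 min compound–RNA preincubation, then 15 min with peptide, 25 °C. Doses: single-dose 8 µM. Measured by: FRET, excitation 480 nm, emission 540 nm donor and 671 nm acceptor. Measure: % inhibition of FRET ratio versus controls.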
sEH inhibitor – inhibitors of human soluble epoxide hydrolase. P34913. recombinant human sEH enzymatic activity assay. inhibition, % at 2 µM. 91,000 compounds, 0.34% hits; in the data active means inhibition above about 80%
* hit, by the source's call; nt = not tested or not shown; [ ] = remark or other dose. Shown are actives, neighbours in structure and some others; about 1.6% of the full set was active somewhere.

SMILES	Smad3 FoxH1 inh	Mac1 fbg inh	CD11b adhes enh	sEH act	HIV Rev-RRE inh	sEH inhibitor
CCCCn1c(CN2CCN(c3ccccc3)CC2)nc2c1c(=O)n(C)c(=O)n2C	6	65*	-2	-3	7	3
Ic1ccc2c(c1)N(c1ccccc1)c1cc(Nc3ccc4nc5ccc(I)cc5[n+](-c5ccccc5)c4c3)ccc1N2	90*	nt	nt	nt	nt	nt
Cc1cc(C(=O)COC(=O)c2n[nH]c3ccccc23)c(C)n1C	-17	-4	-1	20	4	-17
O=CNc1ncn[nH]1	-7	nt	nt	nt	nt	nt
Cc1ccc(NC(=O)C(C)c2ccc([N+](=O)[O-])cc2)cc1Cl (configuration not stated)	nt	60	-9	nt	nt	nt
CCNC(=S)NNC(=O)c1cc(-c2cccc(OCC)c2)nc2ccccc12	nt	31	-5	11	-3	-9
CCOC(=O)c1c(C)oc2c1c(C(c1ccccc1)N1CCOCC1)c(O)c1ccccc12 (configuration not stated)	nt	12	-2	-7	3	8
O=C(NCCC1=CCCCC1)c1ccc2c(c1)N(Cc1ccccc1)C(=O)CS2	-5	21	0	-82	1	82*
Cc1nnc(SCc2cnc(-c3ccc(C(C)C)cc3)s2)n1C	5	70*	-6	6	0	-8
CC(C)NC(=O)c1sc2nc3c(c(-c4cccs4)c2c1N)CN(C)CC3	nt	-10	-4	-4	15	2
N#CC1(C#N)CC(C=O)=C(N)C1(C#N)CC(=O)c1ccc(F)cc1 (configuration not stated)	5	1	-8	0	84*[fluorescence artefact?]	0
O=C(CCC1CCCC1)c1c(O)c2ccccc2oc1=O	3	88*	-9	3	1	-4
COc1ccc(NC(=O)c2cccc(S(=O)(=O)Nc3ccc(Br)cc3)c2)cn1	nt	103*	-11	nt	nt	nt
Cn1c(=O)c2[nH]c([C@@H]3CC(=O)C[C@H](c4nc5c([nH]4)c(=O)n(C)c(=O)n5C)N3)nc2n(C)c1=O	42	nt	nt	nt	nt	nt
O=C(CSCC(=O)N1CCCCC1)Nc1nc(-c2ccc(Cl)s2)cs1	8	84*	-8	-2	6	2
O=C(CCSCCc1ccccn1)Nc1ccccn1	-1	14	-2	nt	5	nt
NS(=O)(=O)c1ccc(CCNc2ncnc3sccc23)cc1	6	82	-4	12	12	-15
C=CCNc1nc2c(c(=O)n(C)c(=O)n2C)n1CCCCCC	nt	68*	-4	-10	-1	12
COc1ccc(C(=O)n2nnc3ccccc32)cc1Br	1	4	2	5	6	-3
CC(=O)N1CCN(c2nc3cc4c(cc3nc2NS(=O)(=O)c2ccccc2)OCCO4)CC1	11	-2	8	nt	12	nt
N#C/C(=C/c1ccc(N2CCCCC2)o1)c1cccc(F)c1	-24	28	-1	-6	99*[fluorescence artefact?]	4
Cc1ccc2[nH]c3c(c2c1)CN(C(=O)CN1CCN(c2ccccn2)CC1)CC3	11	10	0	nt	nt	nt
COC(=O)C1=C(CSc2nc3c(cc2C#N)CN(C)CC3)OC(N)=C(C#N)C1c1ccc(F)cc1 (configuration not stated)	8	nt	nt	-6	65*	8
Cc1cccc(NC(=O)c2sc3nc4c(c(-c5cccs5)c3c2N)CN(C)CC4)c1	23	9	-2	7	71*	-5
O=C(NCc1ccc2c(c1)OCO2)c1ccc(CN2CCOCC2)cc1	-4	-1	-2	-25	1	24
SMILES	Smad3 FoxH1 inh	Mac1 fbg inh	CD11b adhes enh	sEH act	HIV Rev-RRE inh	sEH inhibitor
O=C(O)[C@@H]1[C@H](C(=O)O)[C@@H](C(=O)O)C[C@H]1C(=O)O	11	nt	nt	nt	nt	nt
Cc1cc(C(C)(C)C)c(OCCCN2CCOCC2)c(C(C)(C)C)c1	-3	nt	nt	nt	nt	nt
CC[n+]1c(/C=C2\C=C(C)CC(C)C2)sc2ccccc21 (configuration not stated)	nt	59*	-6	1	-2	0
O=S(=O)(NCc1ccncc1)c1ccc(Br)s1	-1	98*	-11	nt	nt	nt
CCN(CC)CCOC(=O)c1c(C)oc2ccc(O)cc12	-10	-23	6	-4	-2	0
N#Cc1c(N)nc2c3c(sc(=N)c2c1N)NC(=O)CC3c1ccccc1 (configuration not stated)	nt	-44	13	5	49*	-5
CC[n+]1c(/C=C2\C=C(C)CC(C)(C)C2)sc2ccccc21	nt	73*	-6	-2	4	3
O=c1c2ccccc2nc(N/N=C/c2c(O)ccc3ccccc23)n1O	nt	58*	-6	1	2	-4
COc1cccc(/C=C2/CN(C)CC3=C2OC(N)=C(C#N)C3c2cccc(OC)c2)c1 (configuration not stated)	7	nt	nt	-3	55*	6
CCOc1ccc(C2C=C(c3ccccc3)Nc3nnnn32)cc1 (configuration not stated)	4	-7	-4	-1	21	3

Assay outcomes: PubChem, several laboratories
